The values that follow come from article PMC7508885 (SLAS discovery : advancing life sciences R & D, 2020).

Data set [1] deals with T1, P. aeruginosa TyrRS-S (Pseudomonas aeruginosa, UniProt Q9HWP3). Put plainly: ATP:PPi exchange reaction. In kind it is biochemical. To be noted: other substrate (Tyr or ATP) held at 2 mM; enzyme 0.4 μM.
For data set [2], the target named is T2, P. aeruginosa TyrRS-Z (Pseudomonas aeruginosa, UniProt Q9I5Q3). Put plainly: ATP:PPi exchange reaction. In kind it is biochemical. To be noted: other substrate (Tyr or ATP) held at 2 mM; enzyme 0.4 μM.
T2 sequence (Q9I5Q3 whole entry): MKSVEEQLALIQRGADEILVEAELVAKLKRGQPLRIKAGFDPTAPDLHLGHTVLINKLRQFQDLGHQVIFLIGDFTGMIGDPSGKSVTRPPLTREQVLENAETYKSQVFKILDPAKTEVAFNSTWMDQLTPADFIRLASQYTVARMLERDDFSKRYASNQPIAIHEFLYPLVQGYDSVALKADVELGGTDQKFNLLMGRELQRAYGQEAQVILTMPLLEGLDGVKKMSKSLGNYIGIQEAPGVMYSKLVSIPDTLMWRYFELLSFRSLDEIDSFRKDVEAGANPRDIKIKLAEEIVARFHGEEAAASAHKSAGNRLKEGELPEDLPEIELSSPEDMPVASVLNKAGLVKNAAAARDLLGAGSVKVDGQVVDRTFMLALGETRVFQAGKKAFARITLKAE
For data set [3], the target named is T1, P. aeruginosa TyrRS-S. Put plainly: SPA-based tRNA aminoacylation assay. It counts as biochemical.
Data set [4] deals with T1, P. aeruginosa TyrRS-S. The experiment in a line: Binding mode assay. In kind it is biochemical. To be noted: for shift in the IC50 with increasing ATP concentration (competition with ATP): ATP 25-1000 μM, Tyr held constant; for shift in the IC50 with increasing ATP concentration (competition with ATP) / shift in the IC50 with increasing Tyr concentration (competition with Tyr): TyrRS-S 0.05 μM; for shift in the IC50 with increasing Tyr concentration (competition with Tyr): Tyr 25-300 μM, ATP held at 2.5 mM.

Data set [5] relates to Moraxella catarrhalis (ATCC 25238). The experiment in a line: Broth microdilution MIC testing. In kind it is cell-based. To be noted: Gram-negative M. catarrhalis. The method, boiled down: (§1)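 Broth microdilution MIC testing following CLSI guideline M7-A7, run against a 10-strain bacterial panel that included E. coli and P. aeruginosa efflux-pump mutants and a hypersensitive P. aeruginosa strain.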

The test system of data set [6] is Haemophilus influenzae (ATCC 49766). The experiment in a line: Broth microdilution MIC testing. It counts as cell-based. To be noted: Gram-negative respiratory pathogen H. influenzae. The method, boiled down: as §1
Data set [7] concerns human embryonic kidney 293 cells (HEK293). Put plainly: In vitro cytotoxicity test. It counts as cell-based. To be noted: 25-400 μg/mL, 24 h, triplicate.
Data set [8] deals with T2, P. aeruginosa TyrRS-Z. Put plainly: SPA-based tRNA aminoacylation assay. It counts as biochemical.
The subject of data set [9] is HEK-293 cell line. To be noted: quantitative high-throughput screening; ref PubChem CID 53183345; cited from earlier work.
The test system of data set [10] is NIH-3T3 cell line. To be noted: quantitative high-throughput screening; ref PubChem CID 53183345; cited from earlier work.
Data set [11] relates to S. aureus TyrRS. To be noted: cited from earlier work.
Data set [12] deals with TyrRS. To be noted: cited from earlier work.
Data set [13] deals with LysRS. To be noted: cited from earlier work.
Data set [14] has as its system eukaryotic LysRS. To be noted: cited from earlier work.

T1 sequence (Q9HWP3 whole entry): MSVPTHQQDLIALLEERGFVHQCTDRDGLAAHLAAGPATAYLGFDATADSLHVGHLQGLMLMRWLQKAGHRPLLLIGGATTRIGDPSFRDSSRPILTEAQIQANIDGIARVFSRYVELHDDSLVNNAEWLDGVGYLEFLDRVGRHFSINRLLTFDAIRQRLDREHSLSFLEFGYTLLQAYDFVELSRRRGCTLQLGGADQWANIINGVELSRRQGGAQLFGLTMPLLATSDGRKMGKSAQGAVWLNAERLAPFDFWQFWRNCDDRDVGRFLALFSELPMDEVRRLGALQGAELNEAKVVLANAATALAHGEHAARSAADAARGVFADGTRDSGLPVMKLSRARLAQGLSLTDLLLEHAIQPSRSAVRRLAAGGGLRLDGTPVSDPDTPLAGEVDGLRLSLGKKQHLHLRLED

Regarding `Nc1ncnc2c1ncn2[C@@H]1O[C@H](COP(=O)(O)OP(=O)(O)OP(=O)(O)O)[C@@H](O)[C@H]1O` [ATP], the “kcat^obs for interaction with TyrRS-S” value in [1] came out at 1.0 s⁻¹. For the same molecule, the “kcat^obs for interaction with TyrRS-Z” value in data set [2] turned out to be 3.8 s⁻¹.
In [3], `O=C1Nc2ccccc2Oc2cc(N3CCc4ccccc4C3)c(S(=O)(=O)N3CCCCC3)cc21` [BCD37H06, 3-(3,4-dihydroisoquinolin-2(1H)-yl)-2-(piperidin-1-ylsulfonyl) dibenzo[b,f][1,4]oxazepin-11(10H)-one] had an IC50 of 24 µM. Also, in data set [4], the “shift in the IC50 with increasing ATP concentration (competition with ATP)” value is recorded as “no shift in the IC50” and the “shift in the IC50 with increasing Tyr concentration (competition with Tyr)” value is recorded as “no shift in the IC50”. Besides, the “inhibition of cultures (MIC testing)” value in [5] is given as “inhibited”. The “effectiveness against cultures (MIC testing)” value in data set [6] is “effective”. The “toxicity to human cell cultures” value in data set [7] is “failed to exhibit toxic effects at any concentrations tested”.
In [3], `CC(=O)N1CCc2cc(Br)c(S(=O)(=O)NCCN3CCCCC3C)cc21` (stereo not shown) [BCD38C11, 1-acetyl-5-bromo-N-[2-(2-methylpiperidin-1-yl)ethyl]indoline-6-sulfonamide] had an IC50 of 71 µM. The same molecule showed an IC50 in data set [8] of 241 µM. In addition, in [4], the Ki is 5.28 µM, the “shift in the IC50 with increasing ATP concentration (competition with ATP)” value is “increased with increasing ATP concentrations” and the “shift in the IC50 with increasing Tyr concentration (competition with Tyr)” value is recorded as “no change in the IC50 values”. For the same molecule, the “inhibition of cultures (MIC testing)” value in data set [5] is reported as “inhibited”. Further, the “toxicity to human cell cultures” value in [7] is “failed to exhibit toxic effects at any concentrations tested”.
On to `Cc1ccc(N2CN(CC(=O)Nc3cccc(Cl)c3)S(=O)(=O)c3cccnc32)cc1` [BCD49D09, N1-(3-chlorophenyl)-2-[4-(4-methylphenyl)-1,1-dioxo-3,4-dihydro-1λ6-pyrido[2,3-e][1,2,4]thiadiazin-2(1H)-yl] acetamide], for which, in data set [4], the “shift in the IC50 with increasing ATP concentration (competition with ATP)” value was “increased with increasing ATP concentrations” and the “shift in the IC50 with increasing Tyr concentration (competition with Tyr)” value is given as “no change in the IC50 values”. Further, the “inhibition of cultures (MIC testing)” value in data set [5] is “inhibited”. In [7], the “toxicity to human cell cultures” value is “failed to exhibit toxic effects at any concentrations tested”.
Take `O=C(c1ccccc1)N1CCCn2cc(-c3ccc4c(c3)OCO4)nc21` [BCD54B04, [2-(1,3-benzodioxol-5-yl)-6,7-dihydroimidazo[1,2-a]pyrimidin-8(5H)-yl](phenyl) methanone]: in [3], the IC50 stood at 50 µM. In [4], the “shift in the IC50 with increasing ATP concentration (competition with ATP)” value was “no shift in the IC50” and the “shift in the IC50 with increasing Tyr concentration (competition with Tyr)” value is reported as “no shift in the IC50”. Further, the “inhibition of cultures (MIC testing)” value in data set [5] is on record as “inhibited”. Moreover, the “effectiveness against cultures (MIC testing)” value in data set [6] was “effective”. The “toxicity to human cell cultures” value in [7] was “failed to exhibit toxic effects at any concentrations tested”. The “toxicity in HEK-293 cell line” value in data set [9] is reported as “nontoxic”. The “toxicity in NIH-3T3 cell line” value in data set [10] is listed as “nontoxic”.
Take `N[C@@H](Cc1ccc(O)cc1)C(=O)NC(C(=O)O)[C@H]1[C@H](O)[C@]2(O)CO[C@@H]([C@@H]2O)N1O` (stereo partly shown) [SB-219383]: in [11], the “IC50 against S. aureus TyrRS” value was “low nanomolar range”.
As to `COc1ccc(-c2cc(=O)c3c(O)cc(O)cc3o2)cc1` [acacetin], the “effect on TyrRS” value in [12] was “inhibitory effects”.
Turning to `C=CC1=C(C)/C(=C/c2[nH]c(Cc3[nH]c(/C=C4\NC(=O)C(C)=C4C=C)c(C)c3CCC(=O)O)c(CCC(=O)O)c2C)NC1=O` [bilirubin], the “inhibition of LysRS” value in data set [13] is “specific inhibitor of ATP binding”.
Consider `O=c1cc(-c2ccccc2)oc2cc(O)cc(O)c12` [chrysin], for which the “effect on TyrRS” value in [12] is reported as “inhibitory effects”.
In the case of `C[C@H]1CCC[C@H](C[C@H]2Cc3cc(O)cc(O)c3C(=O)O2)O1` [cladosporin], the “inhibition of eukaryotic LysRS” value in [14] is recorded as “potent ATP competitive inhibitor”.
For the molecule `O=C(O[C@@H]1Cc2c(O)cc(O)cc2O[C@@H]1c1cc(O)c(O)c(O)c1)c1cc(O)c(O)c(O)c1` [epigallocatechin, gallate], in data set [12], the “effect on TyrRS” value was “inhibitory effects”.
Turning to `COc1ccc(-c2oc3cc(O)cc(O)c3c(=O)c2O)cc1` [kaempferide], in data set [12], the “effect on TyrRS” value is given as “inhibitory effects”.

By IC50 is commonly meant the point on the concentration scale where inhibition reaches its midpoint. A low value points to higher potency. By Ki is commonly meant a dissociation constant, usually derived from enzyme kinetics or from competition with a known ligand. A higher Ki goes with weaker binding.
